Data set [1] concerns the target Acetylcholinesterase (Electrophorus electricus, UniProt O42275). As to the kind of experiment: Inhibition of electric eel AChE using acetylthiocholine iodide as substrate preincubated for 20 mins followed by substrate addition by DTNB reagent based Ellman's method. For orientation: DTNB colorimetry detects thiols as they appear.
For data set [2], the target named is Acetylcholinesterase (Homo sapiens, UniProt P22303). As to the kind of experiment: Inhibition of human recombinant AChE using acetylthiocholine iodide as substrate preincubated for 20 mins followed by substrate addition by DTNB reagent based Ellman's method.
Data set [3] addresses Cholinesterase (Equus caballus, UniProt P81908). The experiment in a line: Inhibition of equine serum BChE using butyrylthiocholine iodide as substrate preincubated for 20 mins followed by substrate addition by DTNB reagent based Ellman's method. It counts as cell-free.
A short description of data set [4]: Cytotoxicity against mouse brain Primary embryonic cortical cell assessed as cell death at 2.5 uM incubated for 4 hrs by propidium iodide dye based spectrofluorometric analysis relative to control. Type of data set: toxicity. In outline:
(§1)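 Primary cortical cultures from E16.5 mouse embryo brains, trypsinized, plated on poly-D-lysine, grown in Neurobasal with glutamine, glucose, 5% horse serum and B27; compounds added at 4 DIV. Propidium iodide 30 μM; baseline F1 read 1 h after PI; ex 530/em 645 nm. Fmax after digitonin permeabilization. % death = 100×(Fn−F1)/(Fmax−F1); mean of three independent experiments.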

Data set [5] is described as follows: Cytotoxicity against mouse brain Primary embryonic cortical cell assessed as cell death at 2.5 uM incubated for 6 hrs by propidium iodide dye based spectrofluorometric analysis relative to control. It counts as toxicity. The gist of the method:
as §1

Data set [6] in a line: Cytotoxicity against mouse brain Primary embryonic cortical cell assessed as cell death at 5 uM incubated for 3 hrs by propidium iodide dye based spectrofluorometric analysis relative to control. It counts as toxicity. In outline:
as §1

Data set [7] is described as follows: Cytotoxicity against mouse brain Primary embryonic cortical cell assessed as cell death at 5 uM incubated for 4 hrs by propidium iodide dye based spectrofluorometric analysis relative to control. It counts as toxicity. In outline: as §1
A short description of data set [8]: Cytotoxicity against mouse brain Primary embryonic cortical cell assessed as cell death at 5 uM incubated for 24 hrs by propidium iodide dye based spectrofluorometric analysis relative to control. Type of data set: toxicity. The gist of the method:
as §1

Data set [9] is described as follows: Cytotoxicity against mouse brain Primary embryonic cortical cell assessed as cell death at 10 uM incubated for 4 hrs by propidium iodide dye based spectrofluorometric analysis relative to control. It counts as toxicity. The gist of the method:
as §1

A short description of data set [10]: Cytotoxicity against mouse brain Primary embryonic cortical cell assessed as cell death at 30 uM incubated for 2 hrs by propidium iodide dye based spectrofluorometric analysis relative to control. Type of data set: toxicity. In outline: as §1
Data set [11] can be described thus: Cytotoxicity against mouse brain Primary embryonic cortical cell assessed as cell death at 30 uM incubated for 24 hrs by propidium iodide dye based spectrofluorometric analysis relative to control. Type of data set: toxicity. The gist of the method:
as §1

Data set [12] is described as follows: Cytotoxicity against mouse brain Primary embryonic cortical cell assessed as cell death at 30 uM incubated for 72 hrs by propidium iodide dye based spectrofluorometric analysis relative to control. Type of data set: toxicity. The gist of the method: as §1

The structures appear in SMILES notation.

Sequence of Acetylcholinesterase (Electrophorus electricus, UniProt O42275) (O42275 whole entry): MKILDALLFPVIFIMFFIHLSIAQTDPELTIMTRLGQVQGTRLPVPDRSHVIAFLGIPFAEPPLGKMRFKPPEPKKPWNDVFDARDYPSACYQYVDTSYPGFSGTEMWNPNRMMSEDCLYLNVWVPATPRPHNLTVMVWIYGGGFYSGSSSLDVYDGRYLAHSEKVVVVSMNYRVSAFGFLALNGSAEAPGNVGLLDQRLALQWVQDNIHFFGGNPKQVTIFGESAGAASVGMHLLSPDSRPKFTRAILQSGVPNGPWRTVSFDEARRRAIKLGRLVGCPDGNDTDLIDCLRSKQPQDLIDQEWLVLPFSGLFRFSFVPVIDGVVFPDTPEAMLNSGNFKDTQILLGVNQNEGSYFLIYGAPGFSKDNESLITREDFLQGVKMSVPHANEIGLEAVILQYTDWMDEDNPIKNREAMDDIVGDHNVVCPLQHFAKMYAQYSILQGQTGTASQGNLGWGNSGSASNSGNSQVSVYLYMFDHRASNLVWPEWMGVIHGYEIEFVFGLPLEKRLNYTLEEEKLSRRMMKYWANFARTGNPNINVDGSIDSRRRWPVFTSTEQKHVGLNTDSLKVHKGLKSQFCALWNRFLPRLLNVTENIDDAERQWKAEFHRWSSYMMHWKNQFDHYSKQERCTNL
Sequence of Cholinesterase (P81908 whole entry): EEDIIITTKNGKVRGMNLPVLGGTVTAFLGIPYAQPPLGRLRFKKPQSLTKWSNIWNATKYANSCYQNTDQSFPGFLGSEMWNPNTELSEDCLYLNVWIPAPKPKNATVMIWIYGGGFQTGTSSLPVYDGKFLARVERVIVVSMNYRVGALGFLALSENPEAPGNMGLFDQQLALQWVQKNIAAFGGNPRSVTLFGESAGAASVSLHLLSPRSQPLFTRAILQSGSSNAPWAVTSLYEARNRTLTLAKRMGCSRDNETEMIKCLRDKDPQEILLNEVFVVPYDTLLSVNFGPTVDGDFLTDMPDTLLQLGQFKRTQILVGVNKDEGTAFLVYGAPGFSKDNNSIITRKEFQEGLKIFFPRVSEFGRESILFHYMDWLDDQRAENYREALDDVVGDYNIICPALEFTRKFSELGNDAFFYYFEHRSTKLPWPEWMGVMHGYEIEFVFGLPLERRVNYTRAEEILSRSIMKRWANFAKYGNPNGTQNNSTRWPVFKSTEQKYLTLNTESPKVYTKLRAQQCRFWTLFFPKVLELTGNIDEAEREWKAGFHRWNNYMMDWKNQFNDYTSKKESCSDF
Sequence of Acetylcholinesterase (Homo sapiens, UniProt P22303) (P22303 whole entry): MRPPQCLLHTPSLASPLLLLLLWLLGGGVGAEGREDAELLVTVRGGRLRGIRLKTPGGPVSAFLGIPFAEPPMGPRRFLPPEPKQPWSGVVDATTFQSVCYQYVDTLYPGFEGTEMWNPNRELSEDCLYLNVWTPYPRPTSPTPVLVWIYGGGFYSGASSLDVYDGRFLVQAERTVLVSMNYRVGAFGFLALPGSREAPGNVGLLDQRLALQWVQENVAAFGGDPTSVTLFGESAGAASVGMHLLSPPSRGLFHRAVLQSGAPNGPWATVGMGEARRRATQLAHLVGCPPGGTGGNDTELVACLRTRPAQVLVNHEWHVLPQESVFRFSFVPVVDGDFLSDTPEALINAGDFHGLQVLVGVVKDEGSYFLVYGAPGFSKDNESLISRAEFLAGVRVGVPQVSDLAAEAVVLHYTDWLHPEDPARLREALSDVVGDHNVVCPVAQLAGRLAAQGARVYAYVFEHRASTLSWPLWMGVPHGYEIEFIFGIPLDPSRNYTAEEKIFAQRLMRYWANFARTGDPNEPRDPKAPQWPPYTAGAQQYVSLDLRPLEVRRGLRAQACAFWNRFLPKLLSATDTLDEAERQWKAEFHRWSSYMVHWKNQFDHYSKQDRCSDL

A word on the IC50: it is the concentration at which inhibition is half-maximal. Turning to `COc1ccc2sc3c(C)ccc(NCCC4CCN(C)CC4)c3c(=O)c2c1`, the IC50 was 4.4 µM in [1], 16.1 µM in data set [2] and 0.96 µM in [3]. Further, the Activity stood at 17.4% in [4]; 29.9% in [5]; 15.8% in [6]; 25.8% in data set [7]; 91.3% in [8]; 52.6% in data set [9]. Further, the Activity worked out at 46.5% in data set [10], 86.1% in data set [11] and 89.4% in data set [12].

The values are drawn from ChEMBL document CHEMBL5335771, “Thioxanthenone-based derivatives as multitarget therapeutic leads for Alzheimer's disease” (Eur J Med Chem, 2023).
